Converted amounts (≈) assume the structure as drawn.
Columns and labels:
Type in all cases: functional
[1] = tested on: Staphylococcus aureus; assay: Antibacterial activity against kanamycin-resistant and fusidic acid-susceptible Staphylococcus aureus AH292 harboring Gly664Val mutation in fusA gene after 18 to 24 hrs by Etest strip assay
In short: (§1)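 Etest MIC: a single colony was suspended in 0.9% NaCl to 0.5 McFarland and swabbed over Mueller-Hinton agar. The strip was applied and plates were incubated at 37°C for 18 to 24 h until an SCV lawn grew.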

[2] = tested on: Staphylococcus aureus; assay: Antibacterial activity against kanamycin-resistant and fusidic acid-susceptible Staphylococcus aureus AH422 harboring +2 frameshift mutation at nucleotide 222 in rplF gene after 18 to 24 hrs by Etest strip assay; in short: as §1
[3] = tested on: Staphylococcus aureus; assay: Antibacterial activity against kanamycin-resistant and fusidic acid-susceptible Staphylococcus aureus AH416 harboring deletion of nucleotide 395-398 in rplF gene after 18 to 24 hrs by Etest strip assay; in short: as §1
[4] = tested on: Staphylococcus aureus; assay: Antibacterial activity against fusidic acid-resistant Staphylococcus aureus AH207 harboring Thr385Asn mutation in fusA gene after 18 to 24 hrs by Etest strip assay
In short: (§2)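 Mutants of lab strain 8325-4 were selected on LA with FA 2 μg/ml for 48 h at 37°C and purified on selective medium. For the MIC, one colony was suspended in 0.9% NaCl to 0.5 McFarland and swabbed onto Mueller-Hinton agar. An Etest strip was applied and plates were incubated at 37°C for 18–24 h until the lawn was evident.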

[5] = tested on: Staphylococcus aureus; assay: Antibacterial activity against fusidic acid-resistant Staphylococcus aureus AH194 harboring Pro404Leu mutation in fusA gene after 18 to 24 hrs by Etest strip assay; in short: as §2
[6] = tested on: Staphylococcus aureus; assay: Antibacterial activity against fusidic acid-resistant Staphylococcus aureus AH201 harboring Gly452Cys mutation in fusA after 18 to 24 hrs by Etest strip assay; in short: as §2
[7] = tested on: Staphylococcus aureus; assay: Antibacterial activity against fusidic acid-resistant Staphylococcus aureus AH197 harboring Leu456Phe mutation in fusA gene after 18 to 24 hrs by Etest strip assay; in short: as §2
[8] = tested on: Staphylococcus aureus; assay: Antibacterial activity against fusidic acid-resistant Staphylococcus aureus AH187 harboring His457Tyr mutation in fusA gene after 18 to 24 hrs by Etest strip assay; in short: as §2
[9] = tested on: Staphylococcus aureus; assay: Antibacterial activity against fusidic acid-resistant Staphylococcus aureus AH188 harboring Gly664Ser mutation in fusA gene after 18 to 24 hrs by Etest strip assay; in short: as §2
[10] = tested on: Staphylococcus aureus; assay: Antibacterial activity against fusidic acid-resistant Staphylococcus aureus AH193 harboring TAA stop codon at nucleotide 299 in rplF gene after 18 to 24 hrs by Etest strip assay; in short: as §2
[11] = tested on: Staphylococcus aureus; assay: Antibacterial activity against fusidic acid-resistant Staphylococcus aureus AH199 harboring TAA stop codon at nucleotide 241 in rplF gene after 18 to 24 hrs by Etest strip assay; in short: as §2
[12] = tested on: Staphylococcus aureus; assay: Antibacterial activity against fusidic acid-resistant Staphylococcus aureus AH202 harboring CTG start codon at nucleotide 1 in rplF gene after 18 to 24 hrs by Etest strip assay; in short: as §2
[13] = tested on: Staphylococcus aureus; assay: Antibacterial activity against kanamycin-resistant Staphylococcus aureus AH369 (SCV-41) harboring Gln115Leu mutation in fusA gene after 18 to 24 hrs by Etest strip assay
In short: (§3)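 SCVs of a Rifr 8325-4 derivative were selected on LA with KAN at 8, 16 or 24 μg/ml for 48 h at 37°C. They were purified at the same KAN level and screened on LA plus FA 1 μg/ml.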

[14] = tested on: Staphylococcus aureus; assay: Antibacterial activity against kanamycin-resistant Staphylococcus aureus AH338 (SCV-10) harboring Arg464Cys mutation in fusA gene after 18 to 24 hrs by Etest strip assay; in short: as §3
[15] = tested on: Staphylococcus aureus; assay: Antibacterial activity against kanamycin-resistant Staphylococcus aureus AH340 (SCV-12) harboring Gly617Asp mutation in fusA gene after 18 to 24 hrs by Etest strip assay; in short: as §3
[16] = tested on: Staphylococcus aureus; assay: Antibacterial activity against kanamycin-resistant Staphylococcus aureus AH329 (SCV-1) harboring Arg659Cys mutation in fusA gene after 18 to 24 hrs by Etest strip assay; in short: as §3
[17] = tested on: Staphylococcus aureus; assay: Antibacterial activity against kanamycin-resistant Staphylococcus aureus AH348 (SCV-20) harboring TGA stop codon at nucleotide 244 in rplF gene after 18 to 24 hrs by Etest strip assay; in short: as §3
[18] = tested on: Staphylococcus aureus; assay: Antibacterial activity against kanamycin-resistant Staphylococcus aureus AH370 (SCV-42) harboring TAA stop codon at nucleotide 229 in rplF gene after 18 to 24 hrs by Etest strip assay; in short: as §3
[19] = tested on: Staphylococcus aureus; assay: Antibacterial activity against kanamycin-resistant Staphylococcus aureus AH346 (SCV-18) harboring -1 frameshift mutation at nucleotide 238 in rplF gene after 18 to 24 hrs by Etest strip assay; in short: as §3
[20] = tested on: Staphylococcus aureus; assay: Antibacterial activity against kanamycin-resistant Staphylococcus aureus AH379 (SCV-51) harboring TAA stop codon at nucleotide 418 in rplF but gene after 18 to 24 hrs by Etest strip assay; in short: as §3
[21] = tested on: Staphylococcus aureus; assay: Antibacterial activity against kanamycin-resistant Staphylococcus aureus AH349 (SCV-21) harboring -1 frameshift mutation at nucleotide 404 in rplF gene after 18 to 24 hrs by Etest strip assay; in short: as §3
[22] = tested on: Staphylococcus aureus; assay: Antibacterial activity against kanamycin-resistant Staphylococcus aureus AH374 (SCV-46) harboring -5 frameshift mutation at nucleotide 236-240 in rplF gene after 18 to 24 hrs by Etest strip assay; in short: as §3
[23] = tested on: Staphylococcus aureus; assay: Antibacterial activity against kanamycin-resistant Staphylococcus aureus AH358 (SCV-30) harboring -1 frameshift mutation at nucleotide 423 in rplF gene after 18 to 24 hrs by Etest strip assay; in short: as §3
[24] = tested on: Staphylococcus aureus; assay: Antibacterial activity against kanamycin-resistant Staphylococcus aureus AH384 (SCV-56) harboring -1 frameshift mutation at nucleotide 221 in rplF gene after 18 to 24 hrs by Etest strip assay; in short: as §3
[25] = tested on: Staphylococcus aureus; assay: Antibacterial activity against kanamycin-resistant Staphylococcus aureus AH378 (SCV-50) harboring -1 frameshift mutation at nucleotide 221 in rplF gene after 18 to 24 hrs by Etest strip assay; in short: as §3
[26] = tested on: Staphylococcus aureus; assay: Antibacterial activity against kanamycin-resistant Staphylococcus aureus AH360 (SCV-32) harboring ATA start codon at nucleotide 3 in rplF gene after 18 to 24 hrs by Etest strip assay; in short: as §3
[27] = tested on: Staphylococcus aureus; assay: Antibacterial activity against kanamycin-resistant Staphylococcus aureus AH383 (SCV-55) harboring TAA stop codon at nucleotide 139 in rplF gene after 18 to 24 hrs by Etest strip assay; in short: as §3
[28] = tested on: Staphylococcus aureus; assay: Antibacterial activity against kanamycin-resistant Staphylococcus aureus AH330 (SCV-2) harboring -1 frameshift mutation at nucleotide 423 in rplF gene after 18 to 24 hrs by Etest strip assay; in short: as §3
[29] = tested on: Staphylococcus aureus; assay: Antibacterial activity against kanamycin-resistant Staphylococcus aureus AH390 (SCV-62) harboring +1 frameshift mutation at nucleotide 84 in rplF gene after 18 to 24 hrs by Etest strip assay; in short: as §3
[30] = tested on: Staphylococcus aureus; assay: Antibacterial activity against kanamycin-resistant and fusidic acid-susceptible wild type Staphylococcus aureus 8325-4 […] after 18 to 24 hrs by Etest strip assay; in short: as §1
[31] = tested on: Staphylococcus aureus; assay: Antibacterial activity against kanamycin-resistant and fusidic acid-susceptible Staphylococcus aureus AH288 harboring Gly617Asp mutation in fusA gene after 18 to 24 hrs by Etest strip assay; in short: as §1
[32] = tested on: Staphylococcus aureus; assay: Antibacterial activity against kanamycin-resistant and fusidic acid-susceptible Staphylococcus aureus AH294 harboring Gly628Val mutation in fusA gene after 18 to 24 hrs by Etest strip assay; in short: as §1

Structure (SMILES)	MIC [1] [µg/mL]	MIC [2] [µg/mL]	MIC [3] [µg/mL]	MIC [4] [µg/mL]	MIC [5] [µg/mL]	MIC [6] [µg/mL]	MIC [7] [µg/mL]	MIC [8] [µg/mL]	MIC [9] [µg/mL]	MIC [10] [µg/mL]	MIC [11] [µg/mL]	MIC [12] [µg/mL]	MIC [13] [µg/mL]	MIC [14] [µg/mL]	MIC [15] [µg/mL]	MIC [16] [µg/mL]	MIC [17] [µg/mL]	MIC [18] [µg/mL]	MIC [19] [µg/mL]	MIC [20] [µg/mL]	also measured
CC(=O)O[C@H]1C[C@@]2(C)[C@@H](C[C@@H](O)[C@H]3[C@@]4(C)CC[C@@H](O)[C@@H](C)[C@@H]4CC[C@@]32C)/C1=C(\CCC=C(C)C)C(=O)O [FUSIDIC ACID]	6 (≈ 11.6 µM)	12	48 (≈ 92.9 µM)	4 (≈ 7.74 µM)	4 (≈ 7.74 µM)	12 (≈ 23.2 µM)	4 (≈ 7.74 µM)	96 (≈ 186 µM)	4 (≈ 7.74 µM)	4 (≈ 7.74 µM)	4 (≈ 7.74 µM)	4 (≈ 7.74 µM)	48 (≈ 92.9 µM)	2 (≈ 3.87 µM)	4 (≈ 7.74 µM)	12 (≈ 23.2 µM)	8 (≈ 15.5 µM)	8 (≈ 15.5 µM)	8	6 (≈ 11.6 µM)	MIC [21]: 4 µg/mL; MIC [22]: 8 µg/mL; MIC [23]: 12 µg/mL; MIC [24]: 24 µg/mL; MIC [25]: 8 µg/mL; MIC [26]: 24 µg/mL (≈ 46.4 µM); MIC [27]: 16 µg/mL (≈ 31 µM); MIC [28]: 12 µg/mL; MIC [29]: 16 µg/mL; MIC [30]: 0.047 µg/mL (≈ 0.091 µM); MIC [31]: 6 µg/mL (≈ 11.6 µM); MIC [32]: 2 µg/mL (≈ 3.87 µM)
CN[C@@H]1[C@H](O[C@H]2[C@H](O[C@H]3[C@H](O)[C@@H](O)[C@H](N=C(N)N)[C@@H](O)[C@@H]3N=C(N)N)O[C@@H](C)[C@]2(O)C=O)O[C@@H](CO)[C@H](O)[C@H]1O [STREPTOMYCIN]	16 (≈ 27.5 µM)	32	256 (≈ 440 µM)	12 (≈ 20.6 µM)	8 (≈ 13.8 µM)	8 (≈ 13.8 µM)	8 (≈ 13.8 µM)	6 (≈ 10.3 µM)	16 (≈ 27.5 µM)	24 (≈ 41.3 µM)	16 (≈ 27.5 µM)	16 (≈ 27.5 µM)	12 (≈ 20.6 µM)	24 (≈ 41.3 µM)	24 (≈ 41.3 µM)	24 (≈ 41.3 µM)	16 (≈ 27.5 µM)	24 (≈ 41.3 µM)	24	16 (≈ 27.5 µM)	MIC [21]: 64 µg/mL; MIC [22]: 96 µg/mL; MIC [23]: 64 µg/mL; MIC [24]: 256 µg/mL; MIC [25]: 256 µg/mL; MIC [26]: 192 µg/mL (≈ 330 µM); MIC [27]: 192 µg/mL (≈ 330 µM); MIC [28]: 96 µg/mL; MIC [29]: 64 µg/mL; MIC [30]: 6 µg/mL (≈ 10.3 µM); MIC [31]: 32 µg/mL (≈ 55 µM); MIC [32]: 8 µg/mL (≈ 13.8 µM)
NC[C@H]1O[C@H](O[C@H]2[C@H](O)[C@@H](O[C@H]3O[C@H](CO)[C@@H](O)[C@H](N)[C@H]3O)[C@H](N)C[C@@H]2N)[C@H](O)[C@@H](O)[C@@H]1O [KANAMYCIN]	32 (≈ 66 µM)	128	256 (≈ 528 µM)	3 (≈ 6.19 µM)	2 (≈ 4.13 µM)	6 (≈ 12.4 µM)	6 (≈ 12.4 µM)	3 (≈ 6.19 µM)	24 (≈ 49.5 µM)	8 (≈ 16.5 µM)	8 (≈ 16.5 µM)	8 (≈ 16.5 µM)	6 (≈ 12.4 µM)	48 (≈ 99.1 µM)	12 (≈ 24.8 µM)	12 (≈ 24.8 µM)	8 (≈ 16.5 µM)	8 (≈ 16.5 µM)	8	12 (≈ 24.8 µM)	MIC [21]: 16 µg/mL; MIC [22]: 32 µg/mL; MIC [23]: 48 µg/mL; MIC [24]: 128 µg/mL; MIC [25]: 16 µg/mL; MIC [26]: 96 µg/mL (≈ 198 µM); MIC [27]: 96 µg/mL (≈ 198 µM); MIC [28]: 128 µg/mL; MIC [29]: 256 µg/mL; MIC [30]: 2 µg/mL (≈ 4.13 µM); MIC [31]: 16 µg/mL (≈ 33 µM); MIC [32]: 16 µg/mL (≈ 33 µM)

From ChEMBL document CHEMBL1151442, “Genetic and phenotypic identification of fusidic acid-resistant mutants with the small-colony-variant phenotype in Staphylococcus aureus” (2007)
